Results: ChEMBL document CHEMBL1142339, “Carbamoylphosphonate matrix metalloproteinase inhibitors 6: cis-2-aminocyclohexylcarbamoylphosphonic acid, a novel orally active antimetastatic matrix metalloproteinase-2 selective inhibitor--synthesis and pharmacodynamic and pharmacokinetic analysis” (J Med Chem, 2008)

Assays:
[1] = Elimination half life in Wistar rat at 150 mg/kg, ip; assay type: ADME, organism-based; parameters: dose 150 mg/kg, route intraperitoneal; details: in vivo
Procedure, shortened: (§1)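 Compound dissolved in normal saline/water 60/40 (20 mg/mL). Rats: fasted 12 h before and first 12 h; blood sampled 5–240 min after iv, to 8 h oral, to 24 h ip; urine collected at 24 and 48 h in metabolic cages. Mice (22–25 g, fasted 12 h): portal-vein blood under ether at 0–720 min, one mouse per time point. Plasma quantified by HPLC-MS with acyclovir internal standard.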

[2] = Cmax in Wistar rat at 50 mg/kg, iv; assay type: ADME, organism-based; parameters: dose 50 mg/kg, route intravenous; details: in vivo; procedure, shortened: as §1
[3] = test system: B16-F10; test: Reduction in tumor colonization in of C57B1 mouse bearing B16F10 cells at 50 mg/kg, po after 21 days; assay type: functional; parameters: scale not given: the % may be the effect or the level left
Procedure, shortened: (§2)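 Female C57Bl mice given 50k B16F10 cells via tail vein; dosing started the same day, daily except weekends for three weeks, in PBS, ip or oral (dose-response 12.5–50 mg/kg ip). Lungs fixed at day 21 and metastatic foci counted; eight mice per group.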

[4] = Half life in C57B1 mouse at 150 mg/kg, po; assay type: ADME, organism-based; parameters: dose 150 mg/kg, route oral; details: in vivo; procedure, shortened: as §1
[5] = test system: Rattus norvegicus; test: Time over MIC in Wistar rat at 150 mg/kg, po; assay type: ADME, organism-based; parameters: dose 150 mg/kg, route oral; details: in vivo; procedure, shortened: as §1
[6] = target: Macrophage metalloelastase (Homo sapiens, UniProt P39900); test: Inhibition of human recombinant MMP12
Procedure, shortened: (§3)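 Purified human recombinant enzyme tested at four different concentrations against the matching colorimetric or fluorescent peptide substrate for 3 h, with inhibitor at four to six concentrations. Activity was read as a colour or fluorescence change on a plate reader, and IC50 was calculated from these readings.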

[7] = test system: B16-F10; test: Reduction in tumor colonization in C57B1 mouse bearing B16F10 cells at 50 mg/kg, ip after 21 days; assay type: functional; parameters: scale not given: the % may be the effect or the level left; details: route intraperitoneal; procedure, shortened: as §2
[8] = Clearance in Wistar rat at 50 mg/kg, iv; assay type: ADME, organism-based; parameters: dose 50 mg/kg, route intravenous; details: in vivo; procedure, shortened: as §1
[9] = target: Matrix metalloproteinase-9 (Homo sapiens, UniProt P14780); test: Inhibition of human recombinant MMP9
Procedure, shortened: (§4)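 Human recombinant enzymes each incubated at four concentrations with a suitable colorimetric or fluorogenic peptide substrate for 3 h. Inhibitor tested at four to six concentrations. Activity read as colorimetric or fluorescence change on a plate reader.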

[10] = Apparent permeability in Wistar rat jejunum in using diffusion chamber; assay type: ADME, tissue-based
Procedure, shortened: (§5)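 Everted-free intestinal segments (jejunum, ileum, colon) from four animals mounted in Ussing chambers; compound at 600 µg/mL in mucosa buffer added to the mucosal side. Serosal samples taken at 30, 60, 90, 120, 150 min, mucosal at 0 and 150 min, with buffer replacement. Quantified by HPLC-MS; Papp reported with SD.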

[11] = Reduction of metastasis formation in SCID mouse bearing human prostate tumor cells at 50 mg/kg, ip; assay type: functional; parameters: scale not given: the % may be the effect or the level left; details: route intraperitoneal
Procedure, shortened: (§6)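 Luciferase-transfected human prostate tumour cells implanted orthotopically into the prostate of SCID mice; daily ip dosing except weekends for six weeks. Primary tumour growth and metastasis followed weekly by luciferin bioluminescence imaging with a CCD camera.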

[12] = test system: Mus musculus; test: Time over MIC in C57B1 mouse at 150 mg/kg, po; assay type: ADME, organism-based; parameters: dose 150 mg/kg, route oral; details: in vivo; procedure, shortened: as §1
[13] = Cmax in Wistar rat at 150 mg/kg, po; assay type: ADME, organism-based; parameters: dose 150 mg/kg, route oral; details: in vivo; procedure, shortened: as §1
[14] = AUC in Wistar rat at 150 mg/kg, ip; assay type: ADME, organism-based; parameters: dose 150 mg/kg, route intraperitoneal; details: plasma; procedure, shortened: as §1
[15] = target: Stromelysin-1 (Homo sapiens, UniProt P08254); test: Inhibition of human recombinant MMP3; procedure, shortened: as §4
[16] = test system: Mus musculus; test: Acute toxicity in C57B1 mouse at 50 to 500 mg/kg; assay type: organism-based; parameters: dose 50-500 mg/kg; details: in vivo
Procedure, shortened: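 C57Bl mice dosed intraperitoneally daily for two weeks at 50, 250 and 500 mg/kg; monitored for toxic signs and behavioural and nutritional status.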

[17] = Apparent permeability in Wistar rat colon in Using diffusion chamber; assay type: ADME, tissue-based; details: not told; procedure, shortened: as §5
[18] = target: T1, 72 kDa type IV collagenase (Homo sapiens, UniProt P08253); details: 100 uM
Target sequence in this assay (P08253 110-660 limits assumed): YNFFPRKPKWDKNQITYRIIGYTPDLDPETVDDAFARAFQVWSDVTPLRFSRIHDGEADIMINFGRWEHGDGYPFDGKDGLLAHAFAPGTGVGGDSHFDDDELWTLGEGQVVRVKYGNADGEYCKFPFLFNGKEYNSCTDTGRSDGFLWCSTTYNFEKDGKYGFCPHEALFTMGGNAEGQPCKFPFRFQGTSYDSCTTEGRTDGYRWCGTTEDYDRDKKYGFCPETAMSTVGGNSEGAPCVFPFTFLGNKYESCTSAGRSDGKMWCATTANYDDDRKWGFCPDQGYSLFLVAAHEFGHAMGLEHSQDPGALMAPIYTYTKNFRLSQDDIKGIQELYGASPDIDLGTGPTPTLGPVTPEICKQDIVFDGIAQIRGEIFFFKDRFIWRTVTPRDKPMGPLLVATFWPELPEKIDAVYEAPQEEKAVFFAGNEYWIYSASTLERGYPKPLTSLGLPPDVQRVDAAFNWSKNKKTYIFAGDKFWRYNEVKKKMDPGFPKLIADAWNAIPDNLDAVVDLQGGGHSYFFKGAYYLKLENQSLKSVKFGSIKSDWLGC

[19] = AUC in C57B1 mouse at 150 mg/kg, po; assay type: ADME, organism-based; parameters: dose 150 mg/kg, route oral; details: plasma; procedure, shortened: as §1
[20] = Bioavailability in Wistar rat at 150 mg/kg, ip; assay type: ADME, organism-based; details: in vivo; procedure, shortened: as §1
[21] = Apparent permeability in C57B1 mouse jejunum in using diffusion chamber; assay type: ADME, tissue-based
[22] = Elimination half life in Wistar rat at 50 mg/kg, iv; assay type: ADME, organism-based; parameters: dose 50 mg/kg, route intravenous; details: in vivo; procedure, shortened: as §1
[23] = Tmax in Wistar rat at 150 mg/kg, po; assay type: ADME, organism-based; parameters: dose 150 mg/kg, route oral; details: in vivo; procedure, shortened: as §1
[24] = Bioavailability in Wistar rat at 150 mg/kg, po; assay type: ADME, organism-based; details: in vivo; procedure, shortened: as §1
[25] = test system: Rattus norvegicus; test: Time over MIC in Wistar rat at 50 mg/kg, iv; assay type: ADME, organism-based; parameters: dose 50 mg/kg, route intravenous; details: in vivo; procedure, shortened: as §1
[26] = Cmax in C57B1 mouse at 150 mg/kg, po; assay type: ADME, organism-based; parameters: dose 150 mg/kg, route oral; details: in vivo; procedure, shortened: as §1
[27] = target: T2, Interstitial collagenase (Homo sapiens, UniProt P03956); test: Inhibition of human recombinant MMP1; procedure, shortened: as §3
T2 sequence (P03956 whole entry): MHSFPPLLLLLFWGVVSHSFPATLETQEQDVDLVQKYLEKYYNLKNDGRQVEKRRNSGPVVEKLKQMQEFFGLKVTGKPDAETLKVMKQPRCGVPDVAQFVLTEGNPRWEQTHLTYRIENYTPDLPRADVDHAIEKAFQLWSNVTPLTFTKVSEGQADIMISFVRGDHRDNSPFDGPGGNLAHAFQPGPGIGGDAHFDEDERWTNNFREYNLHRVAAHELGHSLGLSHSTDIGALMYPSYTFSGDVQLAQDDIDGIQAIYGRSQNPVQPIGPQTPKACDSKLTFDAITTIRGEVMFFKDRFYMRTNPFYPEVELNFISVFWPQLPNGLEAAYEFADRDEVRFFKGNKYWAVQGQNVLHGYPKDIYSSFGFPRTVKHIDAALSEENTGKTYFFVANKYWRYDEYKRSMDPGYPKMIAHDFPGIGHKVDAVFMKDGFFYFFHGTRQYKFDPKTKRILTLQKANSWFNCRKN

[28] = Apparent permeability in C57B1 mouse colon in using diffusion chamber; assay type: ADME, tissue-based; details: not told
[29] = target: Disintegrin and metalloproteinase domain-containing protein 17 (Homo sapiens, UniProt P78536); test: Inhibition of human recombinant TACE; procedure, shortened: as §3
[30] = AUC in Wistar rat at 150 mg/kg, po; assay type: ADME, organism-based; parameters: dose 150 mg/kg, route oral; details: plasma; procedure, shortened: as §1
[31] = Reduction of local tumor growth in SCID mouse bearing human prostate tumor cells at 50 mg/kg, ip; assay type: functional; parameters: scale not given: the % may be the effect or the level left; details: route intraperitoneal; procedure, shortened: as §6
[32] = test system: B16-F10; test: Inhibition of metastasis formation in lungs of C57B1 mouse bearing B16F10 cells at 12.5 to 50 mg/kg, ip after 21 days; assay type: functional, Lung; details: dose mg/kg 12.5-50; route intraperitoneal; procedure, shortened: as §2
[33] = target: Neutrophil collagenase (Homo sapiens, UniProt P22894); test: Inhibition of human recombinant MMP8; procedure, shortened: as §4
[34] = target: T1, 72 kDa type IV collagenase; test: Inhibition of human recombinant MMP2; procedure, shortened: as §4
Target sequence in this assay (P08253 whole entry): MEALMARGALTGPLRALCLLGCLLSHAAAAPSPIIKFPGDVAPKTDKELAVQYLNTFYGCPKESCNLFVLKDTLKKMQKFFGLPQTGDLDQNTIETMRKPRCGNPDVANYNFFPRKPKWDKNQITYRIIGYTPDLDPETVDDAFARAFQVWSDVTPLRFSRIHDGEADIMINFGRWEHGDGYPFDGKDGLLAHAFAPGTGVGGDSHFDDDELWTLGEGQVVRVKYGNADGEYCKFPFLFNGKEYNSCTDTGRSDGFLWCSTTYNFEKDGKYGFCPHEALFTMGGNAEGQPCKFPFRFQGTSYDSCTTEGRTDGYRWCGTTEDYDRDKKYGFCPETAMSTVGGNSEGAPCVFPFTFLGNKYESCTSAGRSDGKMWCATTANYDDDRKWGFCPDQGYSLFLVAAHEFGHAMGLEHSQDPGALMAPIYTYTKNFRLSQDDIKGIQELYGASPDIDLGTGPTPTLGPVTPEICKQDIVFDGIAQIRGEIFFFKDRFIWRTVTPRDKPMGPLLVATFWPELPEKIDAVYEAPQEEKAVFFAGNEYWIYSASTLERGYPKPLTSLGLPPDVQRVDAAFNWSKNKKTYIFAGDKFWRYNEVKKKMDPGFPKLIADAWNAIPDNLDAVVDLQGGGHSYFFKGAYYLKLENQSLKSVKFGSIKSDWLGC

[35] = AUC in Wistar rat at 50 mg/kg, iv; assay type: ADME, organism-based; parameters: dose 50 mg/kg, route intravenous; details: plasma; procedure, shortened: as §1
[36] = Apparent permeability in Wistar rat ileum in using diffusion chamber; assay type: ADME, tissue-based; procedure, shortened: as §5
[37] = Tmax in C57B1 mouse at 150 mg/kg, po; assay type: ADME, organism-based; parameters: dose 150 mg/kg, route oral; details: in vivo; procedure, shortened: as §1
[38] = test system: Rattus norvegicus; test: Time over MIC in Wistar rat at 150 mg/kg, ip; assay type: ADME, organism-based; parameters: dose 150 mg/kg, route intraperitoneal; details: in vivo; procedure, shortened: as §1
[39] = Elimination half life in Wistar rat at 150 mg/kg, po; assay type: ADME, organism-based; parameters: dose 150 mg/kg, route oral; details: in vivo; procedure, shortened: as §1
[40] = Tmax in Wistar rat at 150 mg/kg, ip; assay type: ADME, organism-based; parameters: dose 150 mg/kg, route intraperitoneal; details: in vivo; procedure, shortened: as §1
[41] = target: Collagenase 3 (Homo sapiens, UniProt P45452); test: Inhibition of human recombinant MMP13; procedure, shortened: as §4
[42] = Volume of distribution at steady state in Wistar rat at 50 mg/kg, iv; assay type: ADME, organism-based; parameters: dose 50 mg/kg, route intravenous; details: in vivo, read-out: Vdss; procedure, shortened: as §1
[43] = Cmax in Wistar rat at 150 mg/kg, ip; assay type: ADME, organism-based; parameters: dose 150 mg/kg, route intraperitoneal; details: in vivo; procedure, shortened: as §1

Macrophage metalloelastase, sequence (P39900 whole entry): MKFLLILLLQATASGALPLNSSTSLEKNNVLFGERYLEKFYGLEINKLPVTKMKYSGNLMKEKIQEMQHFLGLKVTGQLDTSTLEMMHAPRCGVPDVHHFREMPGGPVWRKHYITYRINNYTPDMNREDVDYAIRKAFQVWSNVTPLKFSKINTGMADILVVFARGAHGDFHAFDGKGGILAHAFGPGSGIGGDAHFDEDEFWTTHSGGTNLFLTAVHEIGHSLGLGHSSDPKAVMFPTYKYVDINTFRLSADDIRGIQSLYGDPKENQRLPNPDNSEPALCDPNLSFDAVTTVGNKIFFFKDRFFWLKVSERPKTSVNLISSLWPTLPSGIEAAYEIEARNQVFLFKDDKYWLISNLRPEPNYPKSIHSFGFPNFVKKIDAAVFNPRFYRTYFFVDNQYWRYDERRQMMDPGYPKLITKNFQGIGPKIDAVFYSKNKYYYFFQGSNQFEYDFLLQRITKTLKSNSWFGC
Matrix metalloproteinase-9, sequence (P14780 whole entry): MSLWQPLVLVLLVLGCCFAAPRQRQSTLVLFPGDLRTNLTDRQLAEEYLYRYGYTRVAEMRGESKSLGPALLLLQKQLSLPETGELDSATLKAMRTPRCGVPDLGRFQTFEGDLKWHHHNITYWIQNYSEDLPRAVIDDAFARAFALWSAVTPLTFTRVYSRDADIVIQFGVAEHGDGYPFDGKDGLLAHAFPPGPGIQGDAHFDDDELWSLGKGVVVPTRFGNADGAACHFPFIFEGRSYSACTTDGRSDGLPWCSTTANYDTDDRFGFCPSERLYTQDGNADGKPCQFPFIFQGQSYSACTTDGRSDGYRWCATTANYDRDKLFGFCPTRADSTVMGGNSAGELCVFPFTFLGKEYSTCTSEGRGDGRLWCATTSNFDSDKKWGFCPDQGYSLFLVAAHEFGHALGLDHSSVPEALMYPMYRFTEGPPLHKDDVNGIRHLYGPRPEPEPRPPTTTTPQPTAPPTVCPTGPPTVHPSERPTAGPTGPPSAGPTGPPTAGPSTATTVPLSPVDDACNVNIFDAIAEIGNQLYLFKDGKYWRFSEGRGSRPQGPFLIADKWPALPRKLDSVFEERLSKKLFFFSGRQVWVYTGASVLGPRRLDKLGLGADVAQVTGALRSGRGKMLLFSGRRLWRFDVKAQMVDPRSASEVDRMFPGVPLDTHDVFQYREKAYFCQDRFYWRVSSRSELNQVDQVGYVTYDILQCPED
Disintegrin and metalloproteinase domain-containing protein 17, sequence (P78536 whole entry, the tested form may be a part): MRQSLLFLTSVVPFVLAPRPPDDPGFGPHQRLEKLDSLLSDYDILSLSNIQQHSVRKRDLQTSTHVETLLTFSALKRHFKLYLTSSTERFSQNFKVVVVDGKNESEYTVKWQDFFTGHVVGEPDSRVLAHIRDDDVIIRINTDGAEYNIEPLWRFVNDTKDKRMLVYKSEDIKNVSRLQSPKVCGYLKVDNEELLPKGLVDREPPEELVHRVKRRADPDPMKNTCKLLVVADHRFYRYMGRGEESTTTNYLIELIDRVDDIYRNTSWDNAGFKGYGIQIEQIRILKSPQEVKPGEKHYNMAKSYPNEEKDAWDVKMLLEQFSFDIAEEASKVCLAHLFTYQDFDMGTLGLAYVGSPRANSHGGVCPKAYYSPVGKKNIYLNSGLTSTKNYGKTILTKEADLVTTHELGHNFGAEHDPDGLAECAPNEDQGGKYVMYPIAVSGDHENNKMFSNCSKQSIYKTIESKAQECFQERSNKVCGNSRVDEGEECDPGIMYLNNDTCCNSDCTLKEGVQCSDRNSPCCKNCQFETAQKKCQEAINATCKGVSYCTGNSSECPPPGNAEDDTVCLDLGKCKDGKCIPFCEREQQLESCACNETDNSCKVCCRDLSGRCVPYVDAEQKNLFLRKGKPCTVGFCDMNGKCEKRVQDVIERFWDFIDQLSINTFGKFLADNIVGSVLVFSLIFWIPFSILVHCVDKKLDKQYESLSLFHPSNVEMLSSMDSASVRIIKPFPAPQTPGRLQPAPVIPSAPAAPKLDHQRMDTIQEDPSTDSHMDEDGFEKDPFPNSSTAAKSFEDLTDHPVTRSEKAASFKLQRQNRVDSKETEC
Stromelysin-1, sequence (P08254 whole entry): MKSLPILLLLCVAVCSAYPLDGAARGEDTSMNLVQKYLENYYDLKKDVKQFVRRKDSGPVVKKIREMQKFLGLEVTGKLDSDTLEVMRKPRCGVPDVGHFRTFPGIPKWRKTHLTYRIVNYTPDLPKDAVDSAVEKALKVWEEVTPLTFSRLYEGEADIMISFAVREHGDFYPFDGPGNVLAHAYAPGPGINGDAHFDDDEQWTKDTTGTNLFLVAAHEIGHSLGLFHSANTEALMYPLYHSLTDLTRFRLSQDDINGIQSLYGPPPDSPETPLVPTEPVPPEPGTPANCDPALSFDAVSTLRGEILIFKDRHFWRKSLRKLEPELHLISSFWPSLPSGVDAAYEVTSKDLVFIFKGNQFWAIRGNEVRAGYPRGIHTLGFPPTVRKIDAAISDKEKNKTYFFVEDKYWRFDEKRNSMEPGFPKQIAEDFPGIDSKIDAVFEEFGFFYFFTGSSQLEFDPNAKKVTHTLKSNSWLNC
Neutrophil collagenase, sequence (P22894 whole entry): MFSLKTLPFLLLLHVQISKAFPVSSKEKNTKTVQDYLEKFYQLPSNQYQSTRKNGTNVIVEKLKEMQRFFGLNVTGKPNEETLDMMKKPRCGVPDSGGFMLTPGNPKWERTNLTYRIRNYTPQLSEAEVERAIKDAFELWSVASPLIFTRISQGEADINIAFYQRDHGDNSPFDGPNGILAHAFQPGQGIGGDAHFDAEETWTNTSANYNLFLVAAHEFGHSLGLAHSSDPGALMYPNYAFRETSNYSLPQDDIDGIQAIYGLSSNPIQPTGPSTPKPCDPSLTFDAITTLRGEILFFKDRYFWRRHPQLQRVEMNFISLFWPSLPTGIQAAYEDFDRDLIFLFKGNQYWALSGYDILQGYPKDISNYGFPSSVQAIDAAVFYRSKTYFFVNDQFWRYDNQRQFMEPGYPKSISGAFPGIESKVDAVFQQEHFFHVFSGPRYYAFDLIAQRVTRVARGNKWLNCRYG

Structure (SMILES): N[C@H]1CCCC[C@H]1NC(=O)P(=O)(O)O (relative stereo)
- half-life [1]: 1.8 h
- Cmax [2]: 306 µg/mL
- Activity [3]: 95%
- half-life [4]: 13.5 h
- T>MIC [5]: > 6 h
- IC50 [6]: > 100 µM
- Activity [7]: 85%
- clearance [8]: 6.9 mL/min/kg
- IC50 [9]: 20 µM
- Papp [10]: 7.9 ×10⁻⁶ cm/s
- Activity [11]: 90%
- T>MIC [12]: > 12 h
- Cmax [13]: 0.712 µg/mL
- AUC [14]: 44600 ng·h/mL
- IC50 [15]: > 100 µM
- Activity [16]: Non-toxic
- Papp [17]: 9.27 ×10⁻⁶ cm/s
- inhibition [18]: 90%
- AUC [19]: 4500 ng·h/mL
- bioavailability [20]: 11.8%
- Papp [21]: 8.3 ×10⁻⁶ cm/s
- half-life [22]: 0.313 h
- Tmax [23]: 0.29 h
- bioavailability [24]: 0.35%
- T>MIC [25]: > 4 h
- Cmax [26]: 0.544 µg/mL
- IC50 [27]: > 100 µM
- Papp [28]: 2.4 ×10⁻⁶ cm/s
- IC50 [29]: > 100 µM
- AUC [30]: 1320 ng·h/mL
- Activity [31]: 60%
- Inhibition [32]: 50%
- IC50 [33]: > 100 µM
- IC50 [34]: 4 µM
- AUC [35]: 127000 ng·h/mL
- Papp [36]: 7.01 ×10⁻⁶ cm/s
- Tmax [37]: 1 h
- T>MIC [38]: > 24 h
- half-life [39]: 2.1 h
- Tmax [40]: 30 s
- IC50 [41]: > 100 µM
- Vd [42]: 0.186 L/kg
- Cmax [43]: 144 µg/mL

Structure (SMILES): N[C@@H]1CCCC[C@H]1NC(=O)P(=O)(O)O (relative stereo)
- IC50 [6]: > 100 µM
- IC50 [9]: > 100 µM
- IC50 [15]: 25 µM
- IC50 [27]: 90 µM
- IC50 [29]: > 100 µM
- IC50 [33]: 50 µM
- IC50 [34]: > 100 µM
- IC50 [41]: 55 µM
